Source: ChEMBL document CHEMBL1131070, “Synthesis and antiallergic activity of dimethyl-2-(phenylcarbamoyl)ethylsulfonium p-toluenesulfonate derivatives” (J Med Chem, 1998)

How the values were obtained:
[1] = tested on: Rattus norvegicus; test: Inhibition of the homologous passive cutaneous anaphylaxis (PCA) in rat, administered at a dose of 50 mg/kg intraperitoneally; format: functional; conditions: ip, route intraperitoneal
Summary of the method: (§1)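 Rat anti-DNP-As serum (raised with DNP-coupled ascaris plus killed Bordetella pertussis; titer about 1:256 by 48-h PCA) diluted 20-fold in 0.9% saline, given intradermally as 0.1 mL at three shaved-back sites of normal rats, with saline on the other side. After 48 h, 1.0 mL of 0.25% Evans blue containing 2.0 mg of antigen given iv. Read-out is % inhibition ± SD.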

[2] = tested on: Rattus norvegicus; test: Inhibition of homologous Passive Cutaneous Anaphylaxis in rat, following 20 mg/kg i.p. administration.; format: functional; conditions: po, in the assay text read “p.o.” for “i.p.”; summary of the method: as §1
[3] = Lethal dose (LD50) determined in male ddY mice; format: toxicity; conditions: mouse, in vivo
Summary of the method: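 Acute toxicity by the up-down method, five animals per determination, with LD50 reported in mg/kg.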

[4] = tested on: Rattus norvegicus; test: Inhibitory activity against the homologous Passive Cutaneous Anaphylaxis (PCA) in rat, administered at a dose of 100 mg/kg intraperitoneally; format: functional; conditions: ip, route intraperitoneal; summary of the method: as §1
[5] = tested on: Rattus norvegicus; test: Inhibitory activity against the homologous Passive Cutaneous Anaphylaxis (PCA) in rat, administered at a dose of 50 mg/kg perorally; format: functional; conditions: route oral; summary of the method: as §1
[6] = tested on: Rattus norvegicus; test: Inhibitory activity against the homologous Passive Cutaneous Anaphylaxis (PCA) in rat, administered at a dose of 20 mg/kg perorally; format: functional; conditions: route oral; summary of the method: as §1

SMILES | inhibition in vivo at 50 mg/kg [1] [%] | inhibition in vivo at 20 mg/kg [2] [%] | further results
COCC(O)COc1ccc(NC(=O)CC[S+](C)C)cc1 (centres undefined) | 24.8 | 17.7 | –
CCOCC(COc1ccc(NC(=O)CC[S+](C)C)cc1)OC(C)=O (centres undefined) | 30.2 | 35.1 | –
CCOCC(O)COc1ccc(NC(=O)CC[S+](C)C)cc1 (centres undefined) [SUPLATAST TOSILATE] | 35.5 | 28.9 | –
COc1ccc(NC(=O)CC[S+](C)C)cc1 | 17.4 | -4.4 | –
CCOCC(COc1ccccc1NC(=O)CC[S+](C)C)OC(C)=O (centres undefined) | 20 | -2 | –
CC(O)COc1ccc(NC(=O)CC[S+](C)C)cc1.Cc1ccc(S(=O)(=O)[O-])cc1 (centres undefined) | – | – | LD50 [3]: 495 mg/kg
C[S+](C)CCC(N)=O | 2.4 | – | inhibition in vivo at 100 mg/kg [4]: 13.7%
C[S+](C)CCC(=O)Nc1ccc(C(F)(F)F)cc1 | -10.3 | -7.8 | –
C[S+](C)CCC(=O)Nc1ccccc1 | -8.3 | – | inhibition in vivo at 100 mg/kg [4]: 27.1%
CCCOc1ccc(NC(=O)CC[S+](C)C)cc1.Cc1ccc(S(=O)(=O)[O-])cc1 | 29.8 | 13.8 | LD50 [3]: 97 mg/kg
C[S+](C)CCC(=O)Nc1ccc(OCC(O)COc2ccccc2)cc1 (centres undefined) | 4.6 | 14.4 | –
C[S+](C)CCC(=O)Nc1ccc(OCC(O)COC2CCCCC2)cc1 (centres undefined) | -7.4 | 10.2 | –
CCOCC(COc1cccc(NC(=O)CC[S+](C)C)c1)OC(C)=O (centres undefined) | 17.7 | 18.2 | –
CCOCC(COc1ccc(NC(=O)CC[S+](C)C)cc1)OCC (centres undefined) | 5.1 | 0.1 | –
C[S+](C)CCC(=O)Nc1ccc(Cl)cc1 | 0.3 | -0.2 | –
CCCOCC(O)COc1ccc(NC(=O)CC[S+](C)C)cc1 (centres undefined) | 13.8 | 16.3 | –
C[S+](C)CCC(=O)Nc1ccc(CC(=O)O)cc1 | 25.5 | 14.9 | –
C[S+](C)CCC(=O)Nc1ccc(O)cc1 | 9.7 | 21.9 | –
C[S+](C)CCC(=O)Nc1ccc(OCC(O)CO)cc1.Cc1ccc(S(=O)(=O)[O-])cc1 (centres undefined) | 34.9 | 38.7 | inhibition in vivo at 50 mg/kg [5]: 18.6%; inhibition in vivo at 20 mg/kg [6]: 1.4%; LD50 [3]: 1040 mg/kg
COCC(COc1ccc(NC(=O)CC[S+](C)C)cc1)OC (centres undefined) | 10.5 | 17.9 | –
CC(=O)c1ccc(NC(=O)CC[S+](C)C)cc1 | 25.1 | 9 | –
CCCCOCC(O)COc1ccc(NC(=O)CC[S+](C)C)cc1 (centres undefined) | 4.4 | 7.9 | –
C[S+](C)CCC(=O)Nc1ccc(F)cc1 | 1.2 | 4 | –
C[S+](C)CCC(=O)NC1CCCCC1 | 9 | – | inhibition in vivo at 100 mg/kg [4]: 17%
Cc1ccc(NC(=O)CC[S+](C)C)cc1 | 22 | 18.9 | –
C[S+](C)CCC(=O)Nc1ccc(OCCCO)cc1.Cc1ccc(S(=O)(=O)[O-])cc1 | – | – | LD50 [3]: 324 mg/kg
